For assay [1], the target named is Human immunodeficiency virus type 1 protease (Human immunodeficiency virus 1, UniProt Q72874). In words: Binding affinity to HIV protease. The method in brief:
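Continuous fluorometric assay of HIV protease (6.2 nM enzyme) at pH 6.4 with substrate AntThrIleNlePhe(p-NO2)GlnArgNH2. Ki derived assuming pure competitive tight-binding inhibition, by nonlinear least-squares fit to Morrison's tight-binding equation.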

The test system of assay [2] is Simian immunodeficiency virus. In words: Compound was evaluated for the inhibition of SIV induced syncytia formation. Format: functional, organism-based. The method in brief: (§1)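 CEM×174 cells pretreated 30 min with serial 2-fold inhibitor dilutions, then infected with cell-free SIVmac251. Fresh inhibitor added at 48 h. CPE scored as multinucleated giant cell appearance after 7-day incubation. IC50 is the concentration giving 50% CPE inhibition versus infected controls. AZT positive control.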

The test system of assay [3] is CCRF-CEM. In words: Compound was evaluated for the inhibition of HIV infected CEM cells. Format: functional, Homo sapiens. The method in brief: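 CEM (CD4+ lymphocyte line) cultures infected with HTLV-IIIb at MOI 0.1. Compound added 1 h before inoculation; peptides re-dosed days 2 and 5 post-infection. Virus-induced CPE quantitated at day 7 by formazan dye. Controls were untreated, infected and compound-only cells. EC50 for 50% CPE inhibition by linear regression. AZT positive control.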

Assay [4] deals with Simian immunodeficiency virus. As to the kind of experiment: Compound was evaluated at highest concentration (>10 syncytia formation; NA = not active. It is filed as functional, organism-based. The gist of the method:
as §1

Assay [5] deals with CCRF-CEM. As to the kind of experiment: Compound was evaluated at highest concentration (>10 uM) for the inhibition of HIV infected CEM cells; NA = not active. To be noted: Homo sapiens. It is filed as functional, cell-based. The method in brief:
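CEM (CD4+ lymphocyte) cells infected with HTLV-IIIb at MOI 0.1; compound added 1 h before inoculation, with extra doses on days 2 and 5 for metabolically unstable compounds such as peptides. Virus-induced CPE read at day 7 by formazan dye.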

Broadly, the pKi is the negative decadic logarithm of the Ki, by convention in mol/L. Read a low pKi as a large Ki. One may read the pIC50 as the negative decadic logarithm of the IC50, by convention in mol/L. Read a high pIC50 as a small IC50. What is called EC50 is the concentration needed to bring the measured effect to its halfway point.

pIC50, pKi: −log10 of the molar value. ≈ marks a conversion by molar mass, not a printed value. Calls of active or inactive are those of the source. No cut-off for these calls is given here. Starred links: 1 amine or outer side, 2 acyl side, 3 side chain; linkers in the order of their positions; H or OH if unused. Non-standard residues stand in square brackets, D forms with d. Residues, ends and D or L forms follow the SMILES beside them. ξ: configuration not given here. *: point of attachment. Pheψ(R-CH(OH)CH2N)Pro = O=C([C@@H]1CCCN1C[C@@H](O)[C@H](Cc1ccccc1)N[*:1])[*:2]; Pheψ(R-CHOHCH2N)ξPro = O=C(C1CCCN1C[C@@H](O)[C@H](Cc1ccccc1)N[*:1])[*:2]; Phe(3-Ph) = N[C@@H](Cc1cccc(-c2ccccc2)c1)C(=O)O; Bip = N[C@@H](Cc1ccc(-c2ccccc2)cc1)C(=O)O; 2Nal = N[C@@H](Cc1ccc2ccccc2c1)C(=O)O; hPhe = N[C@@H](CCc1ccccc1)C(=O)O; Boc = CC(C)(C)OC(=O)*

Turning to `CC[C@H](C)[C@H](NC(=O)[C@@H]1CCCN1C[C@@H](O)[C@H](Cc1ccccc1)NC(=O)[C@H](CC(N)=O)NC(=O)[C@H](CC(C)C)NC(=O)[C@H](CO)NC(C)=O)C(=O)N[C@H](C(=O)OC)C(C)C` (Ac-SLN[Pheψ(R-CH(OH)CH2N)Pro]IV-OMe), the pKi in assay [1] was 9.62.
With `CC[C@H](C)[C@H](NC(=O)C1CCCN1C[C@@H](O)[C@H](Cc1ccccc1)NC(=O)[C@H](CC(N)=O)NC(=O)[C@H](CC(C)C)NC(=O)[C@H](CO)NC(C)=O)C(=O)N[C@@H](CCc1ccccc1)C(=O)OC` (stereo partly drawn) (Ac-SLN[Pheψ(R-CHOHCH2N)ξPro]I[hPhe]-OMe), the negative-log Ki (pKi) in assay [1] is 8.90.
Still for that read-out and setting: under `CC[C@H](C)[C@H](NC(=O)C1CCCN1C[C@@H](O)[C@H](Cc1ccccc1)NC(=O)[C@H](CC(N)=O)NC(=O)[C@H](Cc1ccc2ccccc2c1)NC(=O)OC(C)(C)C)C(=O)N[C@H](C(=O)OC)C(C)C` (stereo partly drawn) (Boc-[2Nal]N[Pheψ(R-CHOHCH2N)ξPro]IV-OMe) stands 8.11.
As to `CC[C@H](C)[C@H](NC(=O)C1CCCN1C[C@@H](O)[C@H](Cc1ccccc1)NC(=O)[C@H](CC(N)=O)NC(=O)[C@H](CC(C)C)NC(=O)OC(C)(C)C)C(=O)N[C@H](C(=O)OC)C(C)C` (stereo partly drawn) (Boc-LN[Pheψ(R-CHOHCH2N)ξPro]IV-OMe), in assay [1], the negative-log Ki (pKi) was 7.18.
On the same count and under the same terms, under `CC[C@H](C)[C@H](NC(=O)C1CCCN1C[C@@H](O)[C@H](Cc1ccccc1)NC(=O)[C@H](CC(N)=O)NC(=O)[C@H](CC(C)C)NC(=O)[C@H](CO)NC(C)=O)C(=O)N[C@@H](Cc1c[nH]c2ccccc12)C(=O)OC` (stereo partly drawn) (Ac-SLN[Pheψ(R-CHOHCH2N)ξPro]IW-OMe) stands 8.44.
On to `CC[C@H](C)[C@H](NC(=O)C1CCCN1C[C@@H](O)[C@H](Cc1ccccc1)NC(=O)[C@H](CC(N)=O)NC(=O)OCc1ccccc1)C(=O)N[C@@H](Cc1ccccc1)C(=O)OC` (stereo partly drawn), for which the negative logarithm of the IC50 (pIC50) in assay [2] was 5.10. The molecule also had a concentration for a half-maximal effect (EC50) in assay [3] of 0.6 µg/mL (≈ 0.749 µM). In addition, the pKi in assay [1] was 8.77.
On to `CC[C@H](C)[C@H](NC(=O)C1CCCN1C[C@@H](O)[C@H](Cc1ccccc1)NC(=O)[C@H](CC(N)=O)NC(=O)[C@H](CC(C)C)NC(C)=O)C(=O)N[C@H](C(=O)OC)C(C)C` (stereo partly drawn) (Ac-LN[Pheψ(R-CHOHCH2N)ξPro]IV-OMe), for which the pKi in assay [1] is 8.40.
Still for that read-out and setting: under `CC[C@H](C)[C@H](NC(=O)C1CCCN1C[C@@H](O)[C@H](Cc1ccccc1)NC(=O)[C@H](CC(N)=O)NC(=O)OCc1ccccc1)C(=O)N[C@H](C(=O)OC)C(C)C` (stereo partly drawn) stands 8.01; under `CC[C@H](C)[C@H](NC(=O)C1CCCN1C[C@@H](O)[C@H](Cc1ccccc1)NC(=O)[C@H](CC(N)=O)NC(=O)c1ccc2ccccc2n1)C(=O)N[C@H](C(=O)OC)C(C)C` (stereo partly drawn), 8.60.
Molecule `CC[C@H](C)[C@H](NC(=O)C1CCCN1C[C@@H](O)[C@H](Cc1ccccc1)NC(=O)[C@H](CC(N)=O)NC(=O)c1ccc2ccccc2n1)C(=O)N[C@@H](Cc1ccccc1)C(=O)OC` (stereo partly drawn) gave a pKi in assay [1] of 9.40. Compared with the last molecule, the pKi is 0.80 log units higher.
In assay [1], `CC[C@H](C)[C@H](NC(=O)C1CCCN1C[C@@H](O)[C@H](Cc1ccccc1)NC(=O)[C@H](CC(N)=O)NC(=O)[C@H](CC(C)C)NC(=O)[C@H](CO)NC(C)=O)C(=O)N[C@@H](Cc1ccc2ccccc2c1)C(=O)OC` (stereo partly drawn) (Ac-SLN[Pheψ(R-CHOHCH2N)ξPro]I[2Nal]-OMe) had a pKi of 8.29.
`CC[C@H](C)[C@H](NC(=O)C1CCCN1C[C@@H](O)[C@H](Cc1ccccc1)NC(=O)[C@H](CC(N)=O)NC(=O)[C@H](CCc1ccccc1)NC(=O)OC(C)(C)C)C(=O)N[C@H](C(=O)OC)C(C)C` (stereo partly drawn) (Boc-[hPhe]N[Pheψ(R-CHOHCH2N)ξPro]IV-OMe): in assay [1], the pKi was 7.70.
In the case of `CC[C@H](C)[C@H](NC(=O)C1CCCN1C[C@@H](O)[C@H](Cc1ccccc1)NC(=O)[C@H](CC(N)=O)NC(=O)OCc1ccccc1)C(=O)NCCc1ccccn1` (stereo partly drawn), the pKi in assay [1] is 7.15. This pKi is 0.55 log units lower than that of the molecule before.
Consider `CC[C@H](C)[C@H](NC(=O)C1CCCN1C[C@@H](O)[C@H](Cc1ccccc1)NC(=O)[C@H](CC(N)=O)NC(=O)OCc1ccccc1)C(=O)N[C@@H](Cc1ccccc1)C(=O)NC` (stereo partly drawn), for which the pIC50 in assay [2] was 5.40. Also, the EC50 in assay [3] was 0.3 µg/mL (≈ 0.375 µM). In assay [1], the pKi is 8.82.
In assay [1], `CC[C@H](C)[C@H](NC(=O)C1CCCN1C[C@@H](O)[C@H](Cc1ccccc1)NC(=O)[C@H](CC(N)=O)NC(=O)[C@H](Cc1c(I)cc(O)cc1I)NC(=O)OC(C)(C)C)C(=O)N[C@H](C(=O)OC)C(C)C` (stereo partly drawn) had a pKi of 6.88.
`CC[C@H](C)[C@H](NC(=O)C1CCCN1C[C@@H](O)[C@H](Cc1ccccc1)NC(=O)[C@H](CC(N)=O)NC(=O)[C@H](CC(C)C)NC(=O)[C@H](CO)NC(C)=O)C(=O)N[C@@H](Cc1ccccc1)C(=O)OC` (stereo partly drawn) (Ac-SLN[Pheψ(R-CHOHCH2N)ξPro]IF-OMe) had a pKi in assay [1] of 9.17.
`CC[C@H](C)[C@H](NC(=O)[C@@H]1CCCN1C[C@@H](O)[C@H](Cc1ccccc1)NC(=O)[C@H](CC(N)=O)NC(=O)c1ccc2ccccc2n1)C(=O)N[C@@H](Cc1ccccc1)C(=O)OC`: in assay [1], the pKi is 10.00.
In assay [1], `CC[C@H](C)[C@H](NC(=O)C1CCCN1C[C@@H](O)[C@H](Cc1ccccc1)NC(=O)[C@H](CC(N)=O)NC(=O)c1ccc2ccccc2n1)C(=O)N[C@@H](Cc1ccc2ccccc2c1)C(=O)OC` (stereo partly drawn) showed a pKi of 9.30.
Take `CC[C@H](C)[C@H](NC(=O)C1CCCN1C[C@@H](O)[C@H](Cc1ccccc1)NC(=O)[C@H](CC(N)=O)NC(=O)c1ccc2ccccc2n1)C(=O)NCCc1ccccn1` (stereo partly drawn): the pIC50 in assay [2] is 5.40. Besides, the concentration for a half-maximal effect (EC50) in assay [3] came to 0.19 µg/mL (≈ 0.248 µM). In addition, the pKi in assay [1] was 7.89.
Take `CC[C@H](C)[C@H](NC(=O)C1CCCN1C[C@@H](O)[C@H](Cc1ccccc1)NC(=O)[C@H](CC(N)=O)NC(=O)[C@H](CC(C)C)NC(=O)[C@H](CO)NC(C)=O)C(=O)N[C@H](C(=O)OC)C(C)C` (stereo partly drawn) (Ac-SLN[Pheψ(R-CHOHCH2N)ξPro]IV-OMe): the IC50 entry in assay [4] is “Not Active”. The pKi in assay [1] was 9.22. Also, in assay [5], the Inhibition entry is “inactive”.
With `CC[C@H](C)[C@H](NC(=O)C1CCCN1C[C@@H](O)[C@H](Cc1ccccc1)NC(=O)[C@H](CC(N)=O)NC(=O)[C@H](Cc1cccc(-c2ccccc2)c1)NC(=O)OC(C)(C)C)C(=O)N[C@H](C(=O)OC)C(C)C` (stereo partly drawn) (Boc-[Phe(3-Ph)]N[Pheψ(R-CHOHCH2N)ξPro]IV-OMe), the pKi in assay [1] is 8.17.
On the same count and under the same terms, under `CC[C@H](C)[C@H](NC(=O)C1CCCN1C[C@@H](O)[C@H](Cc1ccccc1)NC(=O)[C@H](CC(N)=O)NC(=O)[C@H](Cc1ccc(-c2ccccc2)cc1)NC(=O)OC(C)(C)C)C(=O)N[C@H](C(=O)OC)C(C)C` (stereo partly drawn) (Boc-[Bip]N[Pheψ(R-CHOHCH2N)ξPro]IV-OMe) stands 7.85; under `CC[C@H](C)[C@H](NC(=O)C1CCCN1C[C@@H](O)[C@H](Cc1ccccc1)NC(=O)[C@H](CC(N)=O)NC(=O)OC(C)(C)C)C(=O)N[C@H](C(=O)OC)C(C)C` (stereo partly drawn), 6.36.
The molecule `CC[C@H](C)[C@H](NC(=O)C1CCCN1C[C@@H](O)[C@H](Cc1ccccc1)NC(=O)[C@H](CC(N)=O)NC(=O)OCc1ccccc1)C(=O)N[C@@H](Cc1ccc2ccccc2c1)C(=O)OC` (stereo partly drawn) gave a pKi in assay [1] of 8.72.
Molecule `CC[C@H](C)[C@H](NC(=O)[C@@H]1CCCN1C[C@@H](O)[C@H](Cc1ccccc1)NC(=O)[C@H](CC(N)=O)NC(=O)OCc1ccccc1)C(=O)N[C@@H](Cc1ccccc1)C(=O)OC` showed a pIC50 in assay [2] of 5.40. In assay [3], this molecule registered an EC50 of 0.31 µg/mL (≈ 0.387 µM). The pKi in assay [1] is 9.00.
The matching figures for `CC[C@H](C)[C@H](NC(=O)C1CCCN1C[C@@H](O)[C@H](Cc1ccccc1)NC(=O)[C@H](CC(N)=O)NC(=O)c1ccc2ccccc2n1)C(=O)N[C@@H](Cc1ccccc1)C(=O)NC` (stereo partly drawn): 5.40, 0.13 µg/mL (≈ 0.158 µM) and 9.10.

(Values after ChEMBL document CHEMBL1125316, “New hydroxyethylamine HIV protease inhibitors that suppress viral replication” (J Med Chem, 1992).)
